Test results taken from ChEMBL document CHEMBL3525906, “A comprehensive assessment of repaglinide metabolic pathways: impact of choice of in vitro system and relative enzyme contribution to in vitro clearance” (Drug Metab Dispos, 2012).
Blank lines part the entries; values can stand above or below the molecule they belong to.

Key:
[1] = Unbound intrinsic clearance in human hepatic S9 fraction assessed as 10 uM disulfiram-mediated inhibition of 2-despiperidyl-2-(5-carboxypentylamine) repaglinide formation at 0.5 to 150 uM by LC-MS/MS method; format: tissue-based, Liver; settings: s9, 150 µM
[2] = Unbound intrinsic clearance in human hepatic S9 fraction assessed as IC50 for disulfiram-mediated inhibition of 2-despiperidyl-2-(5-carboxypentylamine) repaglinide formation at 10, 25 and 50 uM by LC-MS/MS method
Cytochrome P450 3A5 = Cytochrome P450 3A5 (Homo sapiens, UniProt P20815); experiment: Drug metabolism assessed as human recombinant CYP3A5-mediated metabolite formation at 0.5 to 150 uM by LC-MS/MS method; format: ADME; settings: recombinant enzyme
How it was run: (§1)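 Recombinant P450 (CYP2C8 50, CYP3A4 30, CYP3A5 100; units not given) incubated 10 min at 37°C with repaglinide (8 concentrations, 0.5–150 μM) in 0.1 M phosphate pH 7.4, 10 mM MgCl2, NADPH-regenerating system (1 mM NADP+, isocitrate/isocitrate dehydrogenase). Quenched with ice-cold methanol plus indomethacin internal standard. M1, M2, M4 quantified by LC-MS/MS against authentic standards. Michaelis-Menten fit; mean ± SD, n=3.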

[3] = Retention time of the compound by LC-MS/MS method; format: physicochemical
Cytochrome P450 2C8 = biological target: T1, Cytochrome P450 2C8 (Homo sapiens, UniProt P10632); experiment: Drug metabolism assessed as human recombinant CYP2C8-mediated metabolite formation at 0.5 to 150 uM by LC-MS/MS method; format: ADME; settings: recombinant enzyme; how it was run: as §1
T1 sequence (P10632 whole entry): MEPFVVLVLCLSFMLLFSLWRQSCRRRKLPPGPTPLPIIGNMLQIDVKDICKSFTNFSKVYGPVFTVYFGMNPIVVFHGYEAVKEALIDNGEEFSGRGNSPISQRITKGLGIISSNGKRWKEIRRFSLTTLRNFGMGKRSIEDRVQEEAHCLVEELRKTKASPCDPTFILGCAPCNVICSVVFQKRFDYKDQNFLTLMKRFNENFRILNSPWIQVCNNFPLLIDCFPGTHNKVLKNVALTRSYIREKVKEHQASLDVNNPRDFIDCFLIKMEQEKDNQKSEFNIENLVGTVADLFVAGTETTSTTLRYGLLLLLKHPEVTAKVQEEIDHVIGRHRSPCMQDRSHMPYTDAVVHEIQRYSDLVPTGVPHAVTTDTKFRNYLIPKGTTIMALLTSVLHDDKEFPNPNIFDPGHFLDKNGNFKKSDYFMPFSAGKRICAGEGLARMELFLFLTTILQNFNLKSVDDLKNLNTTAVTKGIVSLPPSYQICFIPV

Cytochrome P450 3A4 = Cytochrome P450 3A4 (Homo sapiens, UniProt P08684); experiment: Drug metabolism assessed as human recombinant CYP3A4-mediated metabolite formation at 0.5 to 150 uM by LC-MS/MS method; format: ADME; settings: recombinant enzyme; how it was run: as §1
Cytochrome P450 3A4, sequence (P08684 whole entry): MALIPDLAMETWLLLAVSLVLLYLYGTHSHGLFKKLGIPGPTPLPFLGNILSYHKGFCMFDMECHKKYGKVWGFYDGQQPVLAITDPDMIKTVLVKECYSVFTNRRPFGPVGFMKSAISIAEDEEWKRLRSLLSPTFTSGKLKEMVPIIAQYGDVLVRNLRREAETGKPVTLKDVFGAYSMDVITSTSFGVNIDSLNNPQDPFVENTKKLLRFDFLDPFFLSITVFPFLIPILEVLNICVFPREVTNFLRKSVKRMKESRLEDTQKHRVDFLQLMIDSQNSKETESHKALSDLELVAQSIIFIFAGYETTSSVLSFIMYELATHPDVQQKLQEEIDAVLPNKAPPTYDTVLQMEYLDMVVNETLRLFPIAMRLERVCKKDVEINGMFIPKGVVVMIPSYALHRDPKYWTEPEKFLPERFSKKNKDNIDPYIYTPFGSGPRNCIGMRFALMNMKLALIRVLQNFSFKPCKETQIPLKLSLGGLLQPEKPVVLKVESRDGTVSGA

[4] = Ratio of human recombinant CYP3A4-mediated unbound intrinsic clearance to human recombinant CYP2C8-mediated unbound intrinsic clearance; format: ADME; settings: recombinant enzyme
[5] = Ratio of human recombinant CYP3A4-mediated unbound intrinsic clearance to human recombinant CYP3A5-mediated unbound intrinsic clearance; format: ADME; settings: recombinant enzyme
Homo sapiens [6] = species on record: Homo sapiens; experiment: Unbound intrinsic clearance in human hepatic S9 fraction assessed as gemfibrozil glucuronide-mediated inhibition of 2-despiperidyl-2-amino repaglinide intrinsic clearance at 0.5 to 150 uM by LC-MS/MS method
Homo sapiens [7] = species on record: Homo sapiens; experiment: Unbound intrinsic clearance in human hepatic S9 fraction assessed as ketoconazole-mediated inhibition of 3'-hydroxy repaglinide intrinsic clearance at 0.5 to 150 uM by LC-MS/MS method
[8] = Ratio of human recombinant CYP2C8-mediated unbound intrinsic clearance to human recombinant CYP3A4-mediated unbound intrinsic clearance; format: ADME; settings: recombinant enzyme
[9] = Ratio of human recombinant CYP2C8-mediated unbound intrinsic clearance to human recombinant CYP3A5-mediated unbound intrinsic clearance; format: ADME; settings: recombinant enzyme
[10] = substrate: CCOc1cc(CC(=O)N[C@@H](CC(C)C)c2ccccc2N2CCCCC2)ccc1C(=O)O; experiment: Activity of human recombinant CYP2C8 expressed in insect cells assessed as enzyme-mediated 2-despiperidyl-2-amino repaglinide formation by LC-MS/MS method; format: ADME; how it was run: as §1
[11] = substrate: CCOc1cc(CC(=O)N[C@@H](CC(C)C)c2ccccc2N2CCCCC2)ccc1C(=O)O; experiment: Activity of human recombinant CYP2C8 expressed in insect cells assessed as enzyme-mediated 3'-hydroxy repaglinide formation by LC-MS/MS method; format: ADME; how it was run: as §1
[12] = substrate: CCOc1cc(CC(=O)N[C@@H](CC(C)C)c2ccccc2N2CCCCC2)ccc1C(=O)O; experiment: Activity of human recombinant CYP2C8 expressed in insect cells assessed as enzyme-mediated 2-despiperidyl-2-amino repaglinide formation per picomole of protein at 0.5 to 150 uM by LC-MS/MS method; format: ADME; how it was run: as §1
[13] = substrate: CCOc1cc(CC(=O)N[C@@H](CC(C)C)c2ccccc2N2CCCCC2)ccc1C(=O)O; experiment: Activity of human recombinant CYP2C8 expressed in insect cells assessed as enzyme-mediated 3'-hydroxy repaglinide formation per picomole of protein at 0.5 to 150 uM by LC-MS/MS method; format: ADME; how it was run: as §1
[14] = substrate: CCOc1cc(CC(=O)N[C@@H](CC(C)C)c2ccccc2N2CCCCC2)ccc1C(=O)O; experiment: Activity of human recombinant CYP3A5 expressed in insect cells assessed as enzyme-mediated 3'-hydroxy repaglinide formation per picomole of protein at 0.5 to 150 uM by LC-MS/MS method; format: ADME; how it was run: as §1
[15] = substrate: CCOc1cc(CC(=O)N[C@@H](CC(C)C)c2ccccc2N2CCCCC2)ccc1C(=O)O; experiment: Activity of human recombinant CYP3A5 expressed in insect cells assessed as enzyme-mediated 2-despiperidyl-2-amino repaglinide formation by LC-MS/MS method; format: ADME; how it was run: as §1
[16] = substrate: CCOc1cc(CC(=O)N[C@@H](CC(C)C)c2ccccc2N2CCCCC2)ccc1C(=O)O; experiment: Activity of human recombinant CYP3A5 expressed in insect cells assessed as enzyme-mediated 2-despiperidyl-2-amino repaglinide formation per picomole of protein at 0.5 to 150 uM by LC-MS/MS method; format: ADME; how it was run: as §1

inhibition (INH) [1]: 89%
IC50 [2]: 1.2 µM
Drug metabolism (Cytochrome P450 3A5): < 1 nM
Retention_time [3]: 2.8 min
Drug metabolism (Cytochrome P450 2C8): < 1 nM
Drug metabolism (Cytochrome P450 3A4): < 1 nM
Molecule: CCOc1cc(CC(=O)N[C@@H](CC(C)C)c2ccccc2NCCCCC(=O)O)ccc1C(=O)O

Retention_time [3]: 3.4 min
Molecule: CCOc1cc(CC(=O)N[C@@H](CC(C)C)c2ccccc2N2CCCCC2)ccc1C(=O)O[C@@H]1O[C@H](C(=O)O)[C@@H](O)[C@H](O)[C@H]1O

Ratio [4]: 32
Retention_time [3]: 2.7 min
Ratio [5]: 85
inhibition (INH) (Homo sapiens [6]): < 30%
Molecule: CCOc1cc(CC(=O)N[C@@H](CC(C)C)c2ccccc2N)ccc1C(=O)O

Retention_time [3]: 2.9 min
inhibition (INH) (Homo sapiens [7]): < 30%
Ratio [8]: 35
Ratio [9]: 360
Molecule: CCOc1cc(CC(=O)N[C@@H](CC(C)C)c2ccccc2N2CCCC(O)C2)ccc1C(=O)O (stereo partly drawn)

Retention_time [3]: 3 min
Molecule: COc1ccc2c(c1)c(CC(=O)O)c(C)n2C(=O)c1ccc(Cl)cc1 [INDOMETHACIN]

B1: Cytochrome P450 2C8 (Homo sapiens) (protein)
chain: T1 sequence (P10632 whole entry)
Km [10]: 25 µM
Km [11]: 5.7 µM
kcat [12]: 0.00133 s⁻¹
kcat [13]: 0.00583 s⁻¹

B2: Cytochrome P450 3A5 (Homo sapiens) (protein)
chain: MDLIPNLAVETWLLLAVSLVLLYLYGTRTHGLFKRLGIPGPTPLPLLGNVLSYRQGLWKFDTECYKKYGKMWGTYEGQLPVLAITDPDVIRTVLVKECYSVFTNRRSLGPVGFMKSAISLAEDEEWKRIRSLLSPTFTSGKLKEMFPIIAQYGDVLVRNLRREAEKGKPVTLKDIFGAYSMDVITGTSFGVNIDSLNNPQDPFVESTKKFLKFGFLDPLFLSIILFPFLTPVFEALNVSLFPKDTINFLSKSVNRMKKSRLNDKQKHRLDFLQLMIDSQNSKETESHKALSDLELAAQSIIFIFAGYETTSSVLSFTLYELATHPDVQQKLQKEIDAVLPNKAPPTYDAVVQMEYLDMVVNETLRLFPVAIRLERTCKKDVEINGVFIPKGSMVVIPTYALHHDPKYWTEPEEFRPERFSKKKDSIDPYIYTPFGTGPRNCIGMRFALMNMKLALIRVLQNFSFKPCKETQIPLKLDTQGLLQPEKPIVLKVDSRDGTLSGE
kcat [14]: 0.000833 s⁻¹
Km [15]: 66 µM
kcat [16]: 0.00133 s⁻¹
